ChEMBL document CHEMBL4330104, “Synthesis, biological evaluations and computational studies of N-(3-(-2-(7-Chloroquinolin-2-yl)vinyl) benzylidene)anilines as fungal biofilm inhibitors” (Bioorg Med Chem Lett, 2019)
In brackets after ≈: the same amount, converted by molar mass.

Legend:
Candida albicans [1] = assay: Antibiofilm activity against Candida albicans NCIM 3471 after 24 hrs by MTT assay; assay type: functional, organism-based; settings: NCIM 3471, 24 h
Outline: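 Biofilms formed from C. albicans at 10^5 cells/well in RPMI, exposed to 0–100 µM compound (fluconazole reference) for 24 h at 30 °C. Wells washed with phosphate buffer, then MTT (1 µg/µL) added for 3 h in the dark. Formazan dissolved in DMSO, absorbance read at 575 nm. IC50 for 50% biofilm inhibition taken from the inhibition curve.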

Candida albicans [2] = assay: Antifungal activity against Candida albicans NCIM 3471 after 48 to 72 hrs by SDA agar dilution method; assay type: functional
Outline: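 CLSI agar method. Compounds dissolved in DMSO. C. albicans subcultured on Sabouraud dextrose agar at 25 °C for 72 h, suspended in sterile water at 10^5 cells/mL, and inoculated onto test, drug-free and DMSO control plates. Plates incubated at 25 °C. MIC taken as the lowest concentration that prevents macroscopically visible colonies, read at 48 h and 72 h.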

Pseudomonas aeruginosa = assay: Antibacterial activity against Pseudomonas aeruginosa NCIM 2036 after 24 hrs by two-fold serial dilution method; assay type: functional; settings: NCIM 2036, 24 h
Outline: (§1)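 Bacterial inocula taken from 24 h nutrient agar cultures at 37±1 °C, brought to […] with sterile saline, grown in nutrient broth. Compounds tested as two-fold serial dilutions at 400, 200, 100, 50, 25, 12.5, 6.25 and 3.13 µg/mL, with ciprofloxacin as reference. Incubation at 37±1 °C; MIC read after 24 h.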

Escherichia coli = assay: Antibacterial activity against Escherichia coli NCIM 2256 after 24 hrs by two-fold serial dilution method; assay type: functional; settings: NCIM 2256, 24 h; outline: as §1
Bacillus subtilis = assay: Antibacterial activity against Bacillus subtilis NCIM 2063 after 24 hrs by two-fold serial dilution method; assay type: functional; settings: NCIM 2063, 24 h; outline: as §1
Staphylococcus aureus = assay: Antibacterial activity against Staphylococcus aureus NCIM 2901 after 24 hrs by two-fold serial dilution method; assay type: functional; settings: NCIM 2901, 24 h; outline: as §1

Row | Structure (SMILES) | IC50 (Candida albicans [1]) [µM] | MIC (Candida albicans [2]) [µg/mL] | MIC (Pseudomonas aeruginosa) [µg/mL] | MIC (Escherichia coli) [µg/mL] | MIC (Bacillus subtilis) [µg/mL] | MIC (Staphylococcus aureus) [µg/mL]
1 | O=[N+]([O-])c1cccc(/N=C/c2cccc(/C=C/c3ccc4ccc(Cl)cc4n3)c2)c1 | 83.6 | 106 (≈ 256 µM) | 190 (≈ 459 µM) | 185 (≈ 447 µM) | 17.4 (≈ 42 µM) | 104 (≈ 252 µM)
2 | COc1ccc(/N=C/c2cccc(/C=C/c3ccc4ccc(Cl)cc4n3)c2)cc1 | 97.5 | 105 (≈ 263 µM) | 167 (≈ 419 µM) | 120 (≈ 301 µM) | 17.6 (≈ 44.1 µM) | 94.8 (≈ 238 µM)
3 | Clc1ccc(/N=C/c2cccc(/C=C/c3ccc4ccc(Cl)cc4n3)c2)cc1 | 66.2 | 94.2 (≈ 234 µM) | 228 (≈ 567 µM) | 45 (≈ 112 µM) | 31.6 (≈ 78.4 µM) | 170 (≈ 422 µM)
4 | Cc1ccc(/N=C/c2cccc(/C=C/c3ccc4ccc(Cl)cc4n3)c2)cc1 | 96.2 | 164 (≈ 429 µM) | 177 (≈ 462 µM) | 205 (≈ 535 µM) | 17 (≈ 44.3 µM) | 98.5 (≈ 257 µM)
5 | FC(F)(F)c1cccc(/N=C/c2cccc(/C=C/c3ccc4ccc(Cl)cc4n3)c2)c1 | 87.2 | 191 (≈ 437 µM) | 142 (≈ 325 µM) | 102 (≈ 233 µM) | 33.4 (≈ 76.5 µM) | 71.3 (≈ 163 µM)
6 | Clc1ccc2ccc(/C=C/c3cccc(/C=N/c4ccccc4)c3)nc2c1 | 199 | 98.8 (≈ 268 µM) | 102 (≈ 277 µM) | 110 (≈ 298 µM) | 32.4 (≈ 87.7 µM) | 91.6 (≈ 248 µM)
7 | Cc1ccccc1/N=C/c1cccc(/C=C/c2ccc3ccc(Cl)cc3n2)c1 | 166 | 104 (≈ 273 µM) | 185 (≈ 483 µM) | 68.5 (≈ 179 µM) | 136 (≈ 356 µM) | 85.3 (≈ 223 µM)
8 | O=[N+]([O-])c1ccc(/N=C/c2cccc(/C=C/c3ccc4ccc(Cl)cc4n3)c2)cc1 | 92.1 | 121 (≈ 293 µM) | 200 (≈ 484 µM) | 150 (≈ 362 µM) | 15.7 (≈ 37.9 µM) | 166 (≈ 400 µM)
9 | FC(F)(F)c1ccccc1/N=C/c1cccc(/C=C/c2ccc3ccc(Cl)cc3n2)c1 | 94.3 | 282 (≈ 646 µM) | 250 (≈ 572 µM) | 67.5 (≈ 155 µM) | 36.2 (≈ 82.9 µM) | 55.3 (≈ 127 µM)
10 | FC(F)(F)c1ccc(/N=C/c2cccc(/C=C/c3ccc4ccc(Cl)cc4n3)c2)cc1 | 51.2 | 174 (≈ 399 µM) | 91.5 (≈ 209 µM) | 84.5 (≈ 193 µM) | 37.7 (≈ 86.2 µM) | 89.7 (≈ 205 µM)
11 | O=C(O)c1cn(C2CC2)c2cc(N3CCNCC3)c(F)cc2c1=O [CIPROFLOXACIN] |  |  | 50 (≈ 151 µM) |  |  | 
12 | OC(Cn1cncn1)(Cn1cncn1)c1ccc(F)cc1F [FLUCONAZOLE] |  | 50 (≈ 163 µM) |  |  |  | 
